Consider 15 compounds from ChEMBL document CHEMBL3400092 (2015).

Calls of active or inactive are those of the source. The calls are words filed in the database; no cut-off is given here.

Assay [1] concerns the target Epidermal growth factor receptor (Homo sapiens) (UniProt P00533). Particulars: CL1-5, at 10 µM.
The test system of another assay is CL1-5. The assay can be described thus: Reduction in total wild type EGFR levels in gefinitib-insensitive and 24 hrs serum starved human CL1-5 cells at 10 uM pre-incubated for 1 hr before EGF stimulation for 30 mins by Western blot method. Format: functional. Summed up:
(§1)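 Cells in RPMI-1640 with 10% FBS were plated at 1×10^6 per 10-cm dish, cultured overnight, then kept serum-free for 24 h. They were pre-treated with 10 μM compound for 1 h, serum-free, then stimulated with EGF 20 ng/mL (20 min in methods, 30 min in legend). Whole-cell lysates, 40 μg/lane, were run on 10% SDS-PAGE, blotted to PVDF, probed for pan-EGFR and pEGFR (Tyr1068), and detected by ECL.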
Background: In western blotting, separated proteins are transferred to a membrane and probed.

Assay [2] relates to Epidermal growth factor receptor (Homo sapiens), P00533 [L858R,T790M]. As to conditions: NCI-H1975, at 10 µM.
Another assay concerns NCI-H1975. The assay is described as follows: Reduction in total EGFR L858R and T790M mutant levels in gefinitib-resistant and 24 hrs serum starved human NCI-H1975 cells at 10 uM pre-incubated for 1 hr before EGF stimulation for 30 mins by Western blot method. The assay is classed as functional, cell-based. Summed up:
as §1

Chain of Epidermal growth factor receptor (Homo sapiens), P00533 [L858R,T790M] (P00533 whole entry T790M/L858R, looked up): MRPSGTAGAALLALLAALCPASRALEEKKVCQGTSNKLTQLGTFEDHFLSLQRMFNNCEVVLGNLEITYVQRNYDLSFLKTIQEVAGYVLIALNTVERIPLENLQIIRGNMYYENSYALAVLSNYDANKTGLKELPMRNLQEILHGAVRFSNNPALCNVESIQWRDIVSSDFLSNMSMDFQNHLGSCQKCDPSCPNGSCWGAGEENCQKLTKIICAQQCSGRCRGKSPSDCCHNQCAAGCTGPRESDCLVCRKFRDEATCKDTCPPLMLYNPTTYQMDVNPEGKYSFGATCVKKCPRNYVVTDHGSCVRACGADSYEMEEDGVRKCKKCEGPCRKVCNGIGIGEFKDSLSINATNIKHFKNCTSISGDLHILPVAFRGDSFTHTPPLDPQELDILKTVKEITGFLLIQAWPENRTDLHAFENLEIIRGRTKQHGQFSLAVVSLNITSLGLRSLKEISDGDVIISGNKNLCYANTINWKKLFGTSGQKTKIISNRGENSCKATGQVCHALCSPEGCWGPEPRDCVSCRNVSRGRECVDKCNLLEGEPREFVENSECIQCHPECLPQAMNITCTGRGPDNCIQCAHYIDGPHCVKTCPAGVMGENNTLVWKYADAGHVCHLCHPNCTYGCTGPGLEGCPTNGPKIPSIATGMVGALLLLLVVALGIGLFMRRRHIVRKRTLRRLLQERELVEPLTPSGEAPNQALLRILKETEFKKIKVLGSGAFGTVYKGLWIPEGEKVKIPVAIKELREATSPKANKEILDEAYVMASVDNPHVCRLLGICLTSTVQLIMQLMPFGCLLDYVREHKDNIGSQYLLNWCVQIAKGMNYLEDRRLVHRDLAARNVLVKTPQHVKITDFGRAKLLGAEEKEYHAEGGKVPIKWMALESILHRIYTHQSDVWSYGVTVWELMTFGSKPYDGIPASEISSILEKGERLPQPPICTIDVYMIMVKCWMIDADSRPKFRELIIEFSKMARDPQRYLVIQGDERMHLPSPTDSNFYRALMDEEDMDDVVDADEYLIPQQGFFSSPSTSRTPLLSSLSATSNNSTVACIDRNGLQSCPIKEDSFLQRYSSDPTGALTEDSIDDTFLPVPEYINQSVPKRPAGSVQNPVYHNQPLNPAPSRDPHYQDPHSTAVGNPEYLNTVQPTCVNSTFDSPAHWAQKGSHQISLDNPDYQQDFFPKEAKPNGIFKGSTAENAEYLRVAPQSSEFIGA
Chain of Epidermal growth factor receptor (Homo sapiens) (P00533 whole entry): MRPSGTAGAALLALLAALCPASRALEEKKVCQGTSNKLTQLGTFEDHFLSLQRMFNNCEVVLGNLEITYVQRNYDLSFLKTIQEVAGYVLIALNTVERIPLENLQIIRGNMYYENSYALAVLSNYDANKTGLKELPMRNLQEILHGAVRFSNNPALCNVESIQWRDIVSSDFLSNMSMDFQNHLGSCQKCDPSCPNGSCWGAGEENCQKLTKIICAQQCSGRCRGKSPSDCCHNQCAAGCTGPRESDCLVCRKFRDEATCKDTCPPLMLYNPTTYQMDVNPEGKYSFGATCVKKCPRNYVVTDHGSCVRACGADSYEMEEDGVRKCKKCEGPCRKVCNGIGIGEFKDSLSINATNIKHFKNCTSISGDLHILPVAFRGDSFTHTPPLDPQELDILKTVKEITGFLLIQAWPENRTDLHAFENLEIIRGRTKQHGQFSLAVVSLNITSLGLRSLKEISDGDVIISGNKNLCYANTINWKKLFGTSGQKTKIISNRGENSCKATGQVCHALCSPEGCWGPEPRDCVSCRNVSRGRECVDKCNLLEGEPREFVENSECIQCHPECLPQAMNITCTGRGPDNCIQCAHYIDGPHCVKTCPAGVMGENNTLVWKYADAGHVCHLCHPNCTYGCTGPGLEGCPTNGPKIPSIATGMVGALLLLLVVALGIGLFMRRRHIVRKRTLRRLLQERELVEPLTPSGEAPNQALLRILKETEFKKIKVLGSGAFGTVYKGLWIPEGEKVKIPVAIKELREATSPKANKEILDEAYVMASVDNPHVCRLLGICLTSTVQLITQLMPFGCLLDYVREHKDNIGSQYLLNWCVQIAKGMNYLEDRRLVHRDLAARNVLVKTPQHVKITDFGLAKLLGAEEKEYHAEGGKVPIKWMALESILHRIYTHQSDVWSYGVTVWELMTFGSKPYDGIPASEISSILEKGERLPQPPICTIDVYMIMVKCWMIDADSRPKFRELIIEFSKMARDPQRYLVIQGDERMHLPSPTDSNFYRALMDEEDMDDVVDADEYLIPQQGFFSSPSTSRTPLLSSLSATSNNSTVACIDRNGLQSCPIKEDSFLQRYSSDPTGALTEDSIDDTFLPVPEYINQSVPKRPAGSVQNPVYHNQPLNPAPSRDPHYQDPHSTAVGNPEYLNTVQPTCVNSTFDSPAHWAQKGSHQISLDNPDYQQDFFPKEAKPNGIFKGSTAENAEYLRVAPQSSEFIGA

As for `CCOC(=O)/C=C/C(C(=O)/C=C/c1ccc(O)c(OC)c1)=C(O)\C=C\c1ccc(O)c(OC)c1`, the inhibition entry (in assay [1]; in the assay with CL1-5; in assay [2]; in the assay on NCI-H1975) was “inactive” in each case.

On to `COc1ccc(CCC(=O)CC(O)CCc2ccc(OC)c(OC)c2)cc1OC` (centres undefined), for which the inhibition entry (in assay [1]; in the assay on CL1-5; in assay [2]; in the assay on NCI-H1975) was “inactive” in each case.

As for `COc1ccc(/C=C/C(=O)/C(C)=C(O)/C=C/c2ccc(OC)c(OC)c2)cc1OC`, the inhibition result (in assay [1]; in the assay with CL1-5; in assay [2]; with NCI-H1975) was “Active” throughout.

For `CCOC(=O)/C=C/C(C(=O)/C=C/c1ccc(OC)c(OC)c1)=C(O)\C=C\c1ccc(OC)c(OC)c1`, the inhibition entry (in assay [1]; in the assay on CL1-5; in assay [2]; in the assay on NCI-H1975) was “inactive” throughout.

On to `CCOC(=O)CC/C(C(=O)/C=C/c1ccc(O)c(OC)c1)=C(O)\C=C\c1ccc(O)c(OC)c1`, for which the inhibition result (in assay [1]; with CL1-5) was “Active” each time. The inhibition result (in assay [2]; in the assay on NCI-H1975) was “inactive” throughout.

For the compound `COc1cc(OC)c(OC)cc1/C=C/C(=O)/C=C(O)/C=C/c1cc(OC)c(OC)cc1OC`, the inhibition entry (in assay [1]; in the assay on CL1-5; in assay [2]; with NCI-H1975) was “Active” each time.

For the compound `COc1cc(/C=C/C(=O)/C(C(C)=O)=C(O)/C=C/c2ccc(O)c(OC)c2)ccc1O`, the inhibition entry (in assay [1]; in the assay with CL1-5; in assay [2]; with NCI-H1975) was “Active” throughout.

With `COc1cc(/C=C/C(=O)/C(CCC(=O)O)=C(O)/C=C/c2ccc(O)c(OC)c2)ccc1O`, the inhibition entry (in assay [1]; with CL1-5; in assay [2]; in the assay with NCI-H1975) was “inactive” in each case.

Consider `COc1cc(/C=C/C(=O)/C=C(O)/C=C/c2ccc(OCCCC(=O)O)c(OC)c2)ccc1OCCCC(=O)O`, for which the inhibition entry (in assay [1]; with CL1-5; in assay [2]; in the assay on NCI-H1975) was “inactive” in each case.

Take `COc1ccc(/C=C/C(=O)/C=C(O)/C=C/c2ccc(OC)c(OC)c2OC)c(OC)c1OC`: the inhibition result (in assay [1]; in the assay on CL1-5; in assay [2]; in the assay on NCI-H1975) was “Active” each time.

In the case of `COc1cc(/C=C/C(O)=C/C(=O)/C=C/c2ccc(O)cc2)ccc1O`, the inhibition result (in assay [1]; in the assay on CL1-5; in assay [2]; in the assay on NCI-H1975) was “inactive” each time.

In the case of `CCOC(=O)CC/C(C(=O)/C=C/c1cc(O)c(OC)c(OC)c1)=C(O)\C=C\c1cc(O)c(OC)c(OC)c1`, the inhibition entry in assay [1] and in assay [2] was “Active” each time. In addition, the inhibition entry in the assay on CL1-5 is “inactive”.

As to `COc1cc(F)c(/C=C/C(=O)/C=C(O)/C=C/c2cc(OC)c(OC)cc2F)cc1OC`, the inhibition entry (in assay [1]; in the assay on CL1-5; in assay [2]; in the assay on NCI-H1975) was “Active” each time.

For `CCOC(=O)CC/C(C(=O)/C=C/c1ccc(OC)c(OC)c1)=C(O)\C=C\c1ccc(OC)c(OC)c1`, the inhibition result (in assay [1]; in the assay with CL1-5; in assay [2]; with NCI-H1975) was “inactive” in each case.

As to `CCOC(=O)CC/C(C(=O)/C=C/c1ccc(O)c(OC)c1)=C(O)\C=C\c1ccc(O)c(O)c1`, the inhibition result (in assay [1]; in the assay on CL1-5; in assay [2]; with NCI-H1975) was “Active” throughout.
